Source: ChEMBL document CHEMBL1147245, “Chemistry of renieramycins. Part 3.(1) isolation and structure of stabilized renieramycin type derivatives possessing antitumor activity from Thai sponge Xestospongia species, pretreated with potassium cyanide” (J Nat Prod, 2003)
pIC50: −log10 of the molar value.

Assays:
Format in all cases: functional, cell-based
HCT-116 = assay: Cytotoxicity against human HCT116 cells after 4 days; conditions: HCT-116, 96 h
Summary of the method: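 HCT116 cells seeded as single-cell suspension at 2×10^3 cells/well onto serially diluted compounds, cultured 4 days; growth read with a cell counting kit. IC50 taken as concentration giving 50% growth inhibition relative to untreated control.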

QG-56 = assay: Cytotoxicity against human QG56 cells after 4 days; conditions: QG-56, 96 h
NCI-H460 = assay: Cytotoxicity against human NCI-H460 cells after 4 days; conditions: NCI-H460, 96 h
DLD-1 = assay: Cytotoxicity against human DLD1 cells after 4 days; conditions: DLD-1, 96 h

| Compound | pIC50 (HCT-116) | pIC50 (QG-56) | pIC50 (NCI-H460) | pIC50 (DLD-1) |
| --- | --- | --- | --- | --- |
| COc1cc2c(cc1O)CCN[C@]21CS[C@@H]2c3c(OC(C)=O)c(C)c4c(c3[C@H](COC1=O)N1[C@@H]2[C@H]2c3c(cc(C)c(OC)c3O)C[C@@H]([C@@H]1C#N)N2C)OCO4 [ECTEINASCIDIN 770] | 8.92 | 8.41 | 9.19 | 8.62 |
| C/C=C(/C)C(=O)OC[C@H]1C2=C(C[C@H]3[C@H]4C5=C(C[C@@H]([C@H](C#N)N13)N4C)C(=O)C(C)=C(OC)C5=O)C(=O)C(C)=C(OC)C2=O [RENIERAMYCIN M] | 8.10 | 7.72 | 8.23 | 8.02 |
| C/C=C(/C)C(=O)OC[C@H]1C2=C(C[C@H]3[C@H]4c5c(O)c(OC)c(C)c(O)c5[C@H](O)[C@@H]([C@H](C#N)N13)N4C)C(=O)C(C)=C(OC)C2=O [RENIERAMYCIN N] | 8.25 | 7.96 | 8.17 | 8.24 |
| C/C=C(/C)C(=O)OC[C@H]1C2=C(C[C@H]3[C@H]4C5=C(C(=O)C(C)=C(OC)C5=O)[C@H](O)[C@@H]([C@H](C#N)N13)N4C)C(=O)C(C)=C(OC)C2=O [RENIERAMYCIN O] | 7.55 | 7.40 | – | – |
| COC1=C(C)C(=O)C2=C(C1=O)[C@@H]1[C@@H]3CC4=C(C(=O)C(OC)=C(C)C4=O)[C@H](CNC(=O)C(C)=O)N3[C@@H](C#N)[C@H](C2)N1C [SAFRAMYCIN A] | 9.40 | 8.26 | 8.68 | 9.22 |
